Tests used:
hA2AAR = hA2AAR (Homo sapiens, UniProt P29274); assay: Radioligand binding at hA2AAR; conditions: 4a versus truncated 4′-thioadenosine derivative 2
hA3AR = biological target: T1, hA3AR (Homo sapiens, UniProt P0DMS8); assay: cAMP functional assay at the hA3AR expressed in CHO cells; format: cell-based; conditions: for functional behaviour at hA3AR: cAMP assay, CHO cells; for Emax at 10 µM: CHO, read-out: maximal stimulation of cAMP formation / % activation relative to the full agonist 16 (= 100%)
T1 sequence (P0DMS8 1-318): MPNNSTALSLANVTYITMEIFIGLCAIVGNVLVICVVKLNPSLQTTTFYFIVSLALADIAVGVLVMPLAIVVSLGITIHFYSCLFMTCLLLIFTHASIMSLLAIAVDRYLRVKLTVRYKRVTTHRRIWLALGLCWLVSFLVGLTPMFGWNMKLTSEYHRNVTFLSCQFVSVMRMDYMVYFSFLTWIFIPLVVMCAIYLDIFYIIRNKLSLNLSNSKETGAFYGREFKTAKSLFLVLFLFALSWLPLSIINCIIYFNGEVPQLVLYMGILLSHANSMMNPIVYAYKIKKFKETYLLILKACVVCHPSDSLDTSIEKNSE
Method in brief: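 Recombinant hA3AR-CHO cells, plated 24 h, washed with DMEM/50 mM HEPES pH 7.4. Treated with agonists and/or test compound plus rolipram (10 μM) and adenosine deaminase (3 units/mL); forskolin (10 μM) added at 45 min, incubation continued 15 min. Lysed with ice-cold 0.1 M HCl. cAMP quantified by PKA competition with [3H]cAMP (2 nM), GF/C filtration, scintillation, against cAMP standard curve. Mean ± SEM.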

A1, A2A, and A3ARs = conditions: read-out: EC50 for activation of A1, A2A, and A3ARs; ref [5]; cited from earlier work
A2BAR = conditions: read-out: EC50 for activation of A2BAR; ref [5]; cited from earlier work

Chain of hA2AAR (P29274 whole entry, the tested form may be a part): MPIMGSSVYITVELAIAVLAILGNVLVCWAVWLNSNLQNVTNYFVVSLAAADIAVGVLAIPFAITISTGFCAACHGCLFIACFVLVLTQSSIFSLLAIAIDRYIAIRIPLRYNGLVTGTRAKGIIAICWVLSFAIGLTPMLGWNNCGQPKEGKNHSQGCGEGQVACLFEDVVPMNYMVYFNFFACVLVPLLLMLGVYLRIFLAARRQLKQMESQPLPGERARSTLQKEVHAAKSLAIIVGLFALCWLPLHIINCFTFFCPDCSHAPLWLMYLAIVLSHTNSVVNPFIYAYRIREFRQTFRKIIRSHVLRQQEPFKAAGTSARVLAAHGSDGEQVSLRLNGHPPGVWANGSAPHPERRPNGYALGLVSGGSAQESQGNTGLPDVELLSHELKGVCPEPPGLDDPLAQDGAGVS

SMILES | functional behaviour at hA3AR (hA3AR) | Emax at 10 µM (hA3AR) [%] | other results
CCCCC#Cc1nc(N)c2ncn([C@H]3[C@H](O)[C@H](O)[C@@H]4C[C@@H]43)c2n1 [4a, (1R,2R,3S,4R,5S)-4-(6-Amino-2-(hex-1-ynyl)-9H-purin-9-yl)bicyclo[3.1.0]hexane-2,3-diol] |  |  | fold less potent than 2 in binding affinity at the hA2AAR (hA2AAR): 14 fold and ≈ 14 fold
CCCCC#Cc1nc(NC)c2ncn([C@H]3[C@H](O)[C@H](O)[C@@H]4C[C@@H]43)c2n1 [4b] | partial agonist |  | 
CCCCC#Cc1nc(NCC)c2ncn([C@H]3[C@H](O)[C@H](O)[C@@H]4C[C@@H]43)c2n1 [4c, (1R,2R,3S,4R,5S)-4-(6-(ethylamino)-2-(hex-1-ynyl)-9H-purin-9-yl)bicyclo[3.1.0]hexane-2,3-diol] | partial agonists | 15.5 ± 6.7 | 
CCCCC#Cc1nc(NC2CC2)c2ncn([C@H]3[C@H](O)[C@H](O)[C@@H]4C[C@@H]43)c2n1 [4d, (1R,2R,3S,4R,5S)-4-(6-(Cyclopropylamino)-2-(hex-1-ynyl)-9H-purin-9-yl)bicyclo[3.1.0]hexane-2,3-diol] | partial agonists | 19.8 ± 4.6 | 
CCCCC#Cc1nc(NC2CCCC2)c2ncn([C@H]3[C@H](O)[C@H](O)[C@@H]4C[C@@H]43)c2n1 [4e, (1R,2R,3S,4R,5S)-4-(6-(Cyclopentylamino)-2-(hex-1-ynyl)-9H-purin-9-yl)bicyclo[3.1.0]hexane-2,3-diol] | partial agonists | 27.1 ± 14.6 | 
CCCCC#Cc1nc(NCc2cccc(I)c2)c2ncn([C@H]3[C@H](O)[C@H](O)[C@@H]4C[C@@H]43)c2n1 [4f, (1R,2R,3S,4R,5S)-4-(6-(3-Iodobenzylamino)-2-(hex-1-ynyl)-9H-purin-9-yl)bicyclo[3.1.0]hexane-2,3-diol] | antagonists |  | 
CCCCC#Cc1nc(NCc2cccc(Br)c2)c2ncn([C@H]3[C@H](O)[C@H](O)[C@@H]4C[C@@H]43)c2n1 [4g, (1R,2R,3S,4R,5S)-4-(6-(3-Bromobenzylamino)-2-(hex-1-ynyl)-9H-purin-9-yl)bicyclo[3.1.0]hexane-2,3-diol] | antagonists |  | 
CCCCC#Cc1nc(NCc2cccc(Cl)c2)c2ncn([C@H]3[C@H](O)[C@H](O)[C@@H]4C[C@@H]43)c2n1 [4h, (1R,2R,3S,4R,5S)-4-(6-(3-Chlorobenzylamino)-2-(hex-1-ynyl)-9H-purin-9-yl)bicyclo[3.1.0] hexane-2,3-diol] | antagonists |  | 
CCCCC#Cc1nc(NCc2cccc(F)c2)c2ncn([C@H]3[C@H](O)[C@H](O)[C@@H]4C[C@@H]43)c2n1 [4i, (1R,2R,3S,4R,5S)-4-(6-(3-Fluorobenzylamino)-2-(hex-1-ynyl)-9H-purin-9-yl)bicyclo[3.1.0] hexane-2,3-diol] | partial agonists | 18.9 ± 7.5 | 

Reference: PMC3954500 (Journal of Medicinal Chemistry, 2014)
